Experimental data taken from ChEMBL document CHEMBL1142011, “Discovery of an exceptionally potent and selective class of fatty acid amide hydrolase inhibitors enlisting proteome-wide selectivity screening: concurrent optimization of enzyme inhibitor potency and selectivity” (Bioorg Med Chem Lett, 2005).
Values joined by “and” are separate entries in the source; they are usually repeats but may differ in a detail not shown here. Equal values may be shown once.

How the values were obtained:
[1] = target: T1, Fatty-acid amide hydrolase 1 (Homo sapiens, UniProt O00519); assay: Inhibitory concentration of fatty acid amide hydrolase using FP-Rh radioligand
T1 sequence (O00519 whole entry): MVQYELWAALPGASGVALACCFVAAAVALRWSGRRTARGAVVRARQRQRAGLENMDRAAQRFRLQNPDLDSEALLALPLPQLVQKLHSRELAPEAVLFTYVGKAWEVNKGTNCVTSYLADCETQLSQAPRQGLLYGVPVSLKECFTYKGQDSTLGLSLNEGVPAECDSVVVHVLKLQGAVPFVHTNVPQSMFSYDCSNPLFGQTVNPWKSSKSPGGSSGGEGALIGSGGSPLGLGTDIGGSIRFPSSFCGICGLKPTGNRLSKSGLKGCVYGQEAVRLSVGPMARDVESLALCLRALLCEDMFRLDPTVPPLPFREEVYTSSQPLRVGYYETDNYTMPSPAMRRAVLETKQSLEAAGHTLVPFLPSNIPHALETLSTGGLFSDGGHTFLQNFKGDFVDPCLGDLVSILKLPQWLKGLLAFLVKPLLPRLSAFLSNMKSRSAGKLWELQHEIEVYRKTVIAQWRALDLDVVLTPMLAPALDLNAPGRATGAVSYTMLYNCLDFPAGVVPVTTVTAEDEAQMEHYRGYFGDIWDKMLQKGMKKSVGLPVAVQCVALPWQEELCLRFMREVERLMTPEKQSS
Procedure, shortened: (§1)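 Competitive activity-based profiling of native membrane proteomes (brain, heart) with no purified enzyme or substrate. Proteome was incubated with rhodamine-tagged fluorophosphonate (FP-Rh) across systematically varied inhibitor concentrations under kinetically controlled conditions. Labeled serine hydrolases were resolved by SDS-PAGE and fluorescence-detected. Loss of band labeling gave IC50 for each enzyme.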

[2] = target: T2, Fatty-acid amide hydrolase 1 (Mus musculus, UniProt O08914); assay: Inhibitor affinity towards enzymes of class serine hydrolase was determined using biotin or fluorescent as radioligand (FP-biotin or FP-Rh)
T2 sequence (O08914 whole entry): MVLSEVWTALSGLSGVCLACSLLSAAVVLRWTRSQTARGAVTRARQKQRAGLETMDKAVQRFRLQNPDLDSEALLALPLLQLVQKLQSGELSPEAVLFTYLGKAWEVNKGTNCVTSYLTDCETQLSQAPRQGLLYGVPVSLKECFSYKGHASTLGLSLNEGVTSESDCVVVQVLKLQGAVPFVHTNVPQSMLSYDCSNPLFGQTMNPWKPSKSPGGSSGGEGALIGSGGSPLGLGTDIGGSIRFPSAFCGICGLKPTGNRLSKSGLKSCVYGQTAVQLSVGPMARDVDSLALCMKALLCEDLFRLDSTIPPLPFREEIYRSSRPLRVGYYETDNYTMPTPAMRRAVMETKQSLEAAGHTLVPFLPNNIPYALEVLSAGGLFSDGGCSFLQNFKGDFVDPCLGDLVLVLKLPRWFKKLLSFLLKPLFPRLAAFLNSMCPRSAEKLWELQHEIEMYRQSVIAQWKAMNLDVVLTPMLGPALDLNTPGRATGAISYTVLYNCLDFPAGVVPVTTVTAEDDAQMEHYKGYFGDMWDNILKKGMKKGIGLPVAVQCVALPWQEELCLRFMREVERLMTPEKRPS

[3] = target: T3, Liver carboxylesterase 1 (Homo sapiens, UniProt P23141); assay: Inhibitory concentration of triacylgylcerol hydrolase using FP-Rh radioligand; procedure, shortened: as §1
T3 sequence (P23141 whole entry): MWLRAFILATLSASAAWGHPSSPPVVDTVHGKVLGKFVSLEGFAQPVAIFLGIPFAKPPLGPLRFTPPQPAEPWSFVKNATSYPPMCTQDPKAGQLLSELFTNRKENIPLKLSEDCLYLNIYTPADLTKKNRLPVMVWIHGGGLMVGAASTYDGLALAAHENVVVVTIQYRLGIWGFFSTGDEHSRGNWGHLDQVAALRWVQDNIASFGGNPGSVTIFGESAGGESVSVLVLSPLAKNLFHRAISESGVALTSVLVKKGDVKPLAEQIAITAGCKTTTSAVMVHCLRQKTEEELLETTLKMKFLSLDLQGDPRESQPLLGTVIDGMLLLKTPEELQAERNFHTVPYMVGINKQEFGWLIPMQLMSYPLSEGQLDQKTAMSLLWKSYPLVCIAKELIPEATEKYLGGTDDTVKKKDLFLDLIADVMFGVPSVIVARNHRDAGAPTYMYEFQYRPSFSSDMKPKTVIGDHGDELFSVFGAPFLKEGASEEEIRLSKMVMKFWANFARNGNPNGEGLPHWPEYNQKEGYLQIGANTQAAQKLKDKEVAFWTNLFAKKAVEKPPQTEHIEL

[4] = Concentration of 50% inhibition of KIAA1363 was determined using FP-Rh as radioligand; procedure, shortened: as §1

| Compound | IC50 [1] [nM] | Ki [2] | IC50 [3] [nM] | IC50 [4] [µM] |
| --- | --- | --- | --- | --- |
| CCCCCCCCCCCC(=O)C(F)(F)F | 10000 | 140 nM | 70 | 0.5 |
| O=C(CCCCCCc1ccccc1)c1nnc(-c2ccco2)o1 | – | 0.56 nM | – | – |
| O=C(CCCCCCCCc1ccccc1)c1nnc(-c2ccccn2)o1 | 0.8 | 0.85 nM and 0.83 nM | 500 | 3 |
| O=C(CCCCCCc1ccccc1)c1ncc(-c2ccccn2)o1 | – | – | – | > 100 |
| O=C(CCCCCCc1ccccc1)C(F)(F)F | 5000 | 100 nM | 1 | 0.2 |
| O=C(CCCCCCc1ccccc1)c1nnc(-c2ccccc2)o1 | – | 2 nM | – | – |
| O=C(CCCCCCCc1ccccc1)c1nnc(-c2ccco2)o1 | – | 0.29 nM | – | – |
| CCCCCCCCCCCCCCCCCC(=O)C(F)(F)F | 6400 | 240 nM | 4600 | 6.6 |
| CCCCCCCC/C=C\CCCCCCCC(=O)c1nc2ccccc2o1 | 10000 | 370 nM | 10000 | > 100 |
| O=C(CCCCCCc1ccccc1)c1nnc(-c2cccnc2)o1 | 20 | 1 nM | 100 | > 100 |
| O=C(CCCCCc1ccccc1)c1ncc(-c2ccccn2)o1 | 100 | 11 nM | 200 | > 100 |
| O=C(CCCCCCCc1ccccc1)c1nnc(-c2ccccn2)o1 | 0.6 | – | 200 | 60 |
| O=C(CCCCCCc1ccccc1)c1nnc(-c2ccncc2)o1 | 20 | 1 nM | 30 | > 100 |
| O=C(CCCCCCCc1ccccc1)c1nc2ncccc2o1 | 0.3 | 0.39 nM | 5 | 20 |
| O=C(CCCCCCCc1ccccc1)c1ncc(-c2ccccn2)o1 | 8 | 7.5 nM | 1000 | > 100 |
| CCCCCCCC/C=C\CCCCCCCC(=O)c1nnc(-c2ccccc2)o1 | 200 | 16 nM | 20000 | > 100 |
| O=C(CCCCCCc1ccccc1)c1nnc(-c2ccccn2)o1 | 1 | – | 140 | 90 |
| O=C(CCCCCc1ccccc1)c1nc2ccccc2o1 | 10000 | 220 nM | 20 | > 100 |

| Compound | IC50 [1] [nM] | Ki [2] | IC50 [3] [nM] | IC50 [4] [µM] |
| --- | --- | --- | --- | --- |
| O=C(CCCCCCCCc1ccccc1)c1ncc(-c2ccccn2)o1 | 30 | 7.8 nM | 6000 | > 100 |
| CCCCCCCC/C=C\CCCCCCCC(=O)c1ncc(-c2ccccc2)o1 | 5000 | 320 nM | 50000 | > 100 |
| O=C(CCCCCc1ccccc1)c1nc2ncccc2o1 | 1 | 0.2 nM | 1 | 10 |
| CCCCCCCC/C=C\CCCCCCCC(=O)c1ncco1 | 2000 | 100 nM | 9000 | > 100 |
| CCCCCCCCCC(=O)C(F)(F)F | 10000 | 130 nM | 10 | 0.4 |
| O=C(CCCCCc1ccccc1)C(F)(F)F | 5000 | 170 nM | 0.5 | 0.8 |
| CCCCCCCC/C=C\CCCCCCCC(=O)c1nc2ncccc2o1 | 40 | 2.3 nM | 1000 | 60 |
| CCCCCCCC/C=C\CCCCCCCC(=O)c1nnc(-c2ccccn2)o1 | 4 | 3 nM | 20000 | > 100 |
| CCCCCCCC(=O)C(F)(F)F | 30000 | 1200 nM | 2 | 1.5 |
| CCCCCCCC/C=C\CCCCCCCC(=O)c1ncc(-c2ccccn2)o1 | 200 | 18 nM | 50000 | > 100 |
| O=C(CCCCCCc1ccccc1)c1nc2ncccc2o1 | 0.3 | 0.28 nM | 3 | 20 |
| O=C(CCCCCCCc1ccccc1)C(F)(F)F | 2000 | 25 nM | 5 | 0.2 |
| O=C(CCCCCc1ccccc1)c1nnc(-c2cccnc2)o1 | – | 0.85 nM | – | – |
| CCCCCCCC/C=C/CCCCCCCC(=O)C(F)(F)F | 5000 | 80 nM | 5000 | 1 |
| CCCCCCCC/C=C\CCCCCCCC(=O)c1nnco1 | – | 90 nM | – | – |
| O=C(CCCCCc1ccccc1)c1nnc(-c2ccccn2)o1 | 4 | – | 30 | 50 |
| O=C(CCCCCCCCc1ccccc1)c1nc2ncccc2o1 | 0.1 | 0.52 nM | 5 | 10 |
